Data set [1] is described as follows: melting temperature; fluorescence melt of hairpins on a sequencing array, two-state fit, raised by 9.35 °C to match UV melts. As to conditions: sodium 0.088 M. A digest of the protocol:
(§1)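 Folding enthalpy and melting temperature were estimated with bootstrapped two-state fits and combined across four replicates by inverse-variance weighting, with fitted temperatures raised by 9.35 °C to match UV melts. The data were Cy3 fluorescence of library hairpins, with annealed Cy3 and quencher oligos, on a sequenced MiSeq flow cell in 50 mM Na-HEPES pH 8.0, 25 mM NaCl, imaged in 2.5 °C steps up to 60 °C and normalised to pre-quench Cy3 and control constructs.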

Data set [2] in a line: folding enthalpy; higher = less favourable; fluorescence melt of hairpins on a sequencing array, two-state fit. To be noted: sodium 0.088 M. A digest of the protocol:
as §1

With GATCCCGTCTGGGATC ((((((....)))))), the Tm in data set [1] is 65.5 °C. Besides, in data set [2], the folding enthalpy is -39.2 kcal/mol.
Consider GATCCCGTGGGGGATC ((((((....)))))), for which the Tm in data set [1] was determined as 60 °C. Also, the folding enthalpy in data set [2] is -31.9 kcal/mol.
In the case of GATCCCTAAGGGGATC ((((((....)))))), the Tm in data set [1] came to 61.1 °C. In addition, the folding enthalpy in data set [2] was -35.2 kcal/mol.
Turning to GATCCCTAATGGGATC ((((((....)))))), the Tm in data set [1] came out at 57.6 °C. The folding enthalpy in data set [2] is -38.3 kcal/mol.
Take GATCCCTACAGGGATC ((((((....)))))): in data set [1], the Tm was found to be 65.6 °C. The folding enthalpy in data set [2] is -36.2 kcal/mol.
For GATCCCTATAGGGATC ((((((....)))))), the Tm in data set [1] was found to be 65.6 °C. Further, the folding enthalpy in data set [2] was -45.4 kcal/mol.
Consider GATCCCTCAAGGGATC ((((((....)))))), for which, in data set [1], the Tm amounted to 60.9 °C. Further, the folding enthalpy in data set [2] was -40 kcal/mol.
As to GATCCCTCTCGGGATC ((((((....)))))), in data set [1], the Tm turned out to be 63.5 °C. The folding enthalpy in data set [2] is -34.3 kcal/mol.
For the sequence GATCCCTGAAGGGATC ((((((....)))))), the Tm in data set [1] was found to be 64.1 °C. Besides, in data set [2], the folding enthalpy is -32.8 kcal/mol.
Regarding GATCCCTGACGGGATC ((((((....)))))), the Tm in data set [1] is 58.1 °C. Besides, in data set [2], the folding enthalpy was -38.6 kcal/mol.
For GATCCCTGAGGGATC ((((((...)))))), in data set [1], the Tm turned out to be 59.6 °C. Moreover, the folding enthalpy in data set [2] was -34.7 kcal/mol.
In the case of GATCCCTGCTGGGATC ((((((....)))))), the Tm in data set [1] is 60.2 °C. Besides, in data set [2], the folding enthalpy is -39.5 kcal/mol.
Take GATCCCTTAAGGGATC ((((((....)))))): in data set [1], the Tm was 65.6 °C. Also, the folding enthalpy in data set [2] is -39.4 kcal/mol.
As for GATCCCTTTGGGATC ((((((...)))))), the Tm in data set [1] amounted to 63.5 °C. The folding enthalpy in data set [2] is -40.6 kcal/mol.
With GATCCGAAACCGGATC ((((((....)))))), in data set [1], the Tm is 53.4 °C. Also, the folding enthalpy in data set [2] was -38 kcal/mol.
For the sequence GATCCGAAAGCGGATC ((((((....)))))), the Tm in data set [1] was 53.1 °C. Besides, the folding enthalpy in data set [2] was -34 kcal/mol.
Regarding GATCCGAACCCGGATC ((((((....)))))), in data set [1], the Tm was 54.8 °C. The folding enthalpy in data set [2] is -38.9 kcal/mol.
As to GATCCGAAGGCGGATC ((((((....)))))), the Tm in data set [1] was 52.3 °C. Further, the folding enthalpy in data set [2] is -28.4 kcal/mol.
The matching figures for GATCCGAATACGGATC ((((((....)))))): 57.5 °C and -38.6 kcal/mol.
As to GATCCGACTACGGATC ((((((....)))))), the Tm in data set [1] was 57.1 °C. The folding enthalpy in data set [2] is -35.6 kcal/mol.
Consider GATCCGACTCGGATC ((((((...)))))), for which, in data set [1], the Tm turned out to be 55.7 °C. Further, the folding enthalpy in data set [2] is -38.9 kcal/mol.
Take GATCCGAGGACGGATC ((((((....)))))): the Tm in data set [1] was found to be 56.5 °C. For the same sequence, in data set [2], the folding enthalpy is -33.9 kcal/mol.
GATCCGAGGGCGGATC ((((((....)))))): in data set [1], the Tm came out at 55.3 °C. Besides, the folding enthalpy in data set [2] was -31.5 kcal/mol.
As to GATCCGATGCCGGATC ((((((....)))))), in data set [1], the Tm stood at 56.1 °C. Besides, in data set [2], the folding enthalpy is -40.1 kcal/mol.
GATCCGCAACCGGATC ((((((....)))))): the Tm in data set [1] worked out at 55.1 °C. The folding enthalpy in data set [2] is -39.3 kcal/mol.
For GATCCGCACGCGGATC ((((((....)))))) the same measures were 67.6 °C and -39.1 kcal/mol.
Take GATCCGCAGACGGATC ((((((....)))))): in data set [1], the Tm came to 60.8 °C. Further, the folding enthalpy in data set [2] was -36.3 kcal/mol.
For GATCCGCAGCGGATC ((((((...)))))), the Tm in data set [1] was determined as 54.8 °C. For the same sequence, the folding enthalpy in data set [2] was -54.5 kcal/mol.
Consider GATCCGCATACGGATC ((((((....)))))), for which the Tm in data set [1] is 61.5 °C. Moreover, the folding enthalpy in data set [2] is -37.9 kcal/mol.
On to GATCCGCATGCGGATC ((((((....)))))), for which the Tm in data set [1] came to 69 °C. Further, the folding enthalpy in data set [2] is -30.3 kcal/mol.
Turning to GATCCGCATTCGGATC ((((((....)))))), in data set [1], the Tm came to 59.8 °C. In addition, the folding enthalpy in data set [2] was -36.1 kcal/mol.
As for GATCCGCCACGGATC ((((((...)))))), the Tm in data set [1] was 57.2 °C. Besides, in data set [2], the folding enthalpy is -37 kcal/mol.
Regarding GATCCGCCTCCGGATC ((((((....)))))), in data set [1], the Tm came out at 56.1 °C. In data set [2], the folding enthalpy is -34.5 kcal/mol.
Consider GATCCGCCTCGGATC ((((((...)))))), for which the Tm in data set [1] was 56.7 °C. Besides, the folding enthalpy in data set [2] was -30 kcal/mol.
The matching figures for GATCCGCCTGCGGATC ((((((....)))))): 69.2 °C and -40.3 kcal/mol.
In the case of GATCCGCGCTCGGATC ((((((....)))))), the Tm in data set [1] was 57.4 °C. Besides, the folding enthalpy in data set [2] is -37.3 kcal/mol.
As to GATCCGCGGCGGATC ((((((...)))))), the Tm in data set [1] turned out to be 57.7 °C. Also, the folding enthalpy in data set [2] is -50.8 kcal/mol.
The matching figures for GATCCGCGTACGGATC ((((((....)))))): 60.4 °C and -35.3 kcal/mol.
